Published values from different studies.
Protocols differ between the studies behind these lines.

| SMILES | system | conditions | quantity | value |
| --- | --- | --- | --- | --- |
| O=C(O)C1CCN(c2ncc(-c3ccc4c(c3)OCCCO4)s2)CC1 | male Swiss mouse, brain | oral, 30 mg/kg, single dose | tissue/plasma ratio | 0.028 |
| CC(C)(C)c1ccc(O)c(CN(Cc2cc(C(C)(C)C)ccc2O)C2CCC(NC(N)=O)CC2)c1 (stereo not shown) | male C57BL/6 mouse, brain | oral, 10 mg/kg, single dose | tissue/plasma ratio | 0.64 |
| CN(C(=O)n1cnc(-c2ccc[n+]([O-])c2)c1)C1CCCCC1 | male cynomolgus monkey, plasma | oral, 0.1 mg/kg | Tmax | 1 h |
| CCc1nc2c(C)cc(N3CCN(CC(=O)N4CC(O)C4)CC3)cn2c1N(C)c1nc(-c2ccc(F)cc2)c(C#N)s1 | human, plasma | oral, 150 mg, fed, healthy volunteers | AUC(0-inf) | 6400 ng·h/mL |
| CC(C)(O)c1ccccc1-c1ccc2[nH]c(/C=C/c3ccc(C(F)(F)F)cc3)nc2c1 | male human, plasma | oral, 2 mg, single dose, fasted | AUC(0-t) | 94.7 ng·h/mL |
| COc1ccc([C@@H]2CN(C(=O)[C@@H](O)CO)C[C@@]2(C)[C@@H](C)O)cc1OC1CN(c2ccc(C)cn2)C1 | human, plasma | oral, 0.1 mg, single dose, healthy volunteers | AUC(0-inf) | 59.1 ng·h/mL |
| Fc1ccc(COC2CCN(Cc3ccc4[nH]cnc4c3)CC2)cc1F | mouse, brain | intraperitoneal, 5 mg/kg | unbound tissue/plasma ratio | 3.7 |
| CC(C)n1cc(C#N)c2cc(-n3cc(C(=O)O)cn3)ccc21 | human, plasma | oral, 400 mg, single dose, fasted, healthy volunteers | AUC(0-inf) | 92000 ng·h/mL |
| COc1cc(C(=O)NC2CCN(C)CC2)c(F)cc1Nc1ncc(C(F)(F)F)c(Oc2cccc3c2C(=O)N(C)C3)n1 | human, plasma | oral, 25 mg, multiple doses, once daily, steady state, patients | AUC | 5.1 µM·h |
| CCN(CC)C(=O)[C@@]1(c2ccccc2)C[C@H]1CN | male cynomolgus monkey, plasma | oral, 30 mg/kg | Tmax | 4 h |
